Laboratory results: ChEMBL document CHEMBL4011623, “Development of 1-((1,4-trans)-4-Aryloxycyclohexyl)-3-arylurea Activators of Heme-Regulated Inhibitor as Selective Activators of the Eukaryotic Initiation Factor 2 Alpha (eIF2α) Phosphorylation Arm of the Integrated Endoplasmic Reticulum Stress Response” (J Med Chem, 2017)

How the values were obtained:
[1] = biological target: Eukaryotic translation initiation factor 2-alpha kinase 1 (Mus musculus) (UniProt Q9Z2R9); experiment: Activation of HRI in mouse KLN cells transfected with 5'UTR of ATF-4 mRNA fused firefly luciferase mRNA and 5'UTR lacking uORF fused renila luciferase mRNA assessed as increase in eIF2alpha phosphorylation by measuring ratio of firefly luciferase to renila luciferase after 16 hrs; assay type: cell-based
Sequence of Eukaryotic translation initiation factor 2-alpha kinase 1 (Mus musculus) (Q9Z2R9 whole entry, the tested form may be a part): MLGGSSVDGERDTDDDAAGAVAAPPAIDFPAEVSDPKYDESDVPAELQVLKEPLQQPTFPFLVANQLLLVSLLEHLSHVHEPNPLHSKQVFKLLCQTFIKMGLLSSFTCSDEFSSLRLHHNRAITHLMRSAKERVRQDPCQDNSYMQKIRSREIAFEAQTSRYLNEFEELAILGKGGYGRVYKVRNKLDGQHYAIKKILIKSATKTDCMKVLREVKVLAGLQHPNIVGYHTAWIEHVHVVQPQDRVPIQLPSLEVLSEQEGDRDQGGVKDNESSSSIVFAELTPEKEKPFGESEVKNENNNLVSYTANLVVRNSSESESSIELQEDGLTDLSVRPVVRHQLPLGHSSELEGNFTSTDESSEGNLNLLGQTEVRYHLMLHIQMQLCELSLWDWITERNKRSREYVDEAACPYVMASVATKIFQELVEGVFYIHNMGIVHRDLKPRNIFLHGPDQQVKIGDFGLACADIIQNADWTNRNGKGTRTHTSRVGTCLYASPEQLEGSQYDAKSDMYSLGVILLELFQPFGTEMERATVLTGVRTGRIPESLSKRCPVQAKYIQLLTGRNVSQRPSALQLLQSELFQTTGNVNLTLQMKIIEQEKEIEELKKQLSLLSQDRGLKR

[2] = Antiproliferative activity against human CRL2813 cells after 5 days by sulforhodamine B assay; assay type: functional, cell-based; details: CRL2813, 120 h
Method in brief: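 CRL-2813 melanoma cells grown 5 days with 0.5–20 μM compound, then fixed in cold 10% TCA and stained with sulforhodamine B. Bound dye measured. Growth % = 100×(T−T0)/(C−T0), with T0 at time zero. IC50 is the concentration giving 50% growth inhibition.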

[3] = biological target: Eukaryotic translation initiation factor 2-alpha kinase 1 (Mus musculus) (UniProt Q9Z2R9); experiment: Activation of HRI in mouse KLN cells transfected with 5'UTR of ATF-4 mRNA fused firefly luciferase mRNA and 5'UTR lacking uORF fused renila luciferase mRNA assessed as increase in eIF2alpha phosphorylation by measuring ratio of firefly luciferase to renila luciferase at 5 uM after 16 hrs; assay type: cell-based
[4] = biological target: Eukaryotic translation initiation factor 2-alpha kinase 1 (Mus musculus) (UniProt Q9Z2R9); experiment: Activation of HRI in mouse KLN cells transfected with 5'UTR of ATF-4 mRNA fused firefly luciferase mRNA and 5'UTR lacking uORF fused renila luciferase mRNA assessed as increase in eIF2alpha phosphorylation by measuring ratio of firefly luciferase to renila luciferase at 1.25 uM after 16 hrs; assay type: cell-based

With `O=C(Nc1cccc(C(F)(F)F)c1)N[C@H]1CC[C@H](Oc2ccc(C(F)(F)F)cc2[N+](=O)[O-])CC1` the Activity [1] was “Dose-dependent effect”, the IC50 [2] was 5510 nM and the Ratio [3] was 3.28. For the same compound, the Ratio [4] was 0.96.
With `O=C(Nc1cccc(OC(F)(F)F)c1)N[C@H]1CC[C@H](Oc2ccc(OC(F)(F)F)cc2)CC1` the Activity [1] was “Dose-dependent effect”, the IC50 [2] was 1450 nM and the Ratio [3] was 10.7. The Ratio [4] was 2.87.
With `NC(=O)c1cc(O[C@H]2CC[C@H](NC(=O)Nc3cccc(C(F)(F)F)c3)CC2)ccc1C(F)(F)F` the Activity [1] was “Dose-dependent effect”, the IC50 [2] was 3360 nM and the Ratio [3] was 1.12. The Ratio [4] was 0.79.
In the case of `NC(=O)c1cc(C(F)(F)F)ccc1O[C@H]1CC[C@H](NC(=O)Nc2cccc(OC(F)(F)F)c2)CC1`, the Activity [1] is reported as “Dose-dependent effect”, the IC50 [2] is reported as 1530 nM and the Ratio [3] is reported as 5.13. For the same compound, the Ratio [4] was 0.88.
In the case of `CC(=O)Nc1cc(C(F)(F)F)ccc1O[C@H]1CC[C@H](NC(=O)Nc2cccc(OC(F)(F)F)c2)CC1`, the Activity [1] is reported as “Dose-dependent effect”, the IC50 [2] is reported as 1500 nM and the Ratio [3] is reported as 4.31. The Ratio [4] was 0.85.
With `O=C(Nc1cccc(C(F)(F)F)c1)N[C@H]1CC[C@H](Oc2ccc(C(F)(F)F)cn2)CC1` the Activity [1] was “Dose-dependent effect”, the IC50 [2] was 1570 nM and the Ratio [3] was 6.11. The Ratio [4] was 1.02.
With `CC(=O)Nc1cc(C(F)(F)F)ccc1O[C@H]1CC[C@H](NC(=O)Nc2cccc(C(F)(F)F)c2)CC1` the Activity [1] was “Dose-dependent effect”, the IC50 [2] was 1460 nM and the Ratio [3] was 3.9. It also gave a Ratio [4] of 0.84.
With `N#Cc1cc(C#N)cc(NC(=O)N[C@H]2CC[C@H](Oc3ccc(C(F)(F)F)cc3)CC2)c1` the Activity [1] was “Dose-dependent effect”, the IC50 [2] was 3680 nM and the Ratio [3] was 2.36. For the same compound, the Ratio [4] was 1.51.
`O=C(Nc1cccc(C(F)(F)F)c1)N[C@H]1CC[C@H](Oc2ccc(OC(F)(F)F)cc2)CC1` gave an IC50 [2] of 820 nM, a Ratio [3] of 10.1 and a Ratio [4] of 3.37.
In the case of `N#Cc1cc(C(F)(F)F)ccc1O[C@H]1CC[C@H](NC(=O)Nc2cccc(C(F)(F)F)c2)CC1`, the Activity [1] is reported as “Dose-dependent effect”, the IC50 [2] is reported as 1470 nM and the Ratio [3] is reported as 6.3. For the same compound, the Ratio [4] was 1.01.
In the case of `N#Cc1ccc(NC(=O)N[C@H]2CC[C@H](Oc3ccc(C#N)cc3)CC2)cc1`, the Activity [1] is reported as “Dose-dependent effect”, the IC50 [2] is reported as 9030 nM and the Ratio [3] is reported as 1.38. It also gave a Ratio [4] of 1.03.
In the case of `N#Cc1ccc(O[C@H]2CC[C@H](NC(=O)Nc3cccc(C(F)(F)F)c3)CC2)cc1`, the Activity [1] is reported as “Dose-dependent effect”, the IC50 [2] is reported as 6060 nM and the Ratio [3] is reported as 3.23. For the same compound, the Ratio [4] was 0.92.
For `N#Cc1cccc(NC(=O)N[C@H]2CC[C@H](Oc3ccc(C(F)(F)F)cc3)CC2)c1`, the Activity [1] was “Dose-dependent effect”, the IC50 [2] was 940 nM and the Ratio [3] was 7. It also gave a Ratio [4] of 0.96.
In the case of `NC(=O)c1cc(O[C@H]2CC[C@H](NC(=O)Nc3cccc(OC(F)(F)F)c3)CC2)ccc1C(F)(F)F`, the Activity [1] is reported as “Dose-dependent effect”, the IC50 [2] is reported as 3660 nM and the Ratio [3] is reported as 1.57. It also gave a Ratio [4] of 1.04.
With `O=C(Nc1ccc(Oc2ccc(C(F)(F)F)cc2)cc1)Nc1cccc(C(F)(F)F)c1` the Activity [1] was “Dose-dependent effect”, the IC50 [2] was 440 nM and the Ratio [3] was 8.99. It also gave a Ratio [4] of 3.31.
In the case of `O=C(Nc1ccc(Oc2ccc(C(F)(F)F)cc2)cc1)Nc1cccc(OC(F)(F)F)c1`, the Activity [1] is reported as “Dose-dependent effect”, the IC50 [2] is reported as 500 nM and the Ratio [3] is reported as 6.73. It also gave a Ratio [4] of 2.37.
In the case of `N#Cc1ccc(O[C@H]2CC[C@H](NC(=O)Nc3cccc(C#N)c3)CC2)cc1`, the Activity [1] is reported as “Dose-dependent effect”, the IC50 [2] is reported as 8200 nM and the Ratio [3] is reported as 1.15. It also gave a Ratio [4] of 1.01.
With `NC(=O)c1cc(C(F)(F)F)ccc1O[C@H]1CC[C@H](NC(=O)Nc2cccc(C(F)(F)F)c2)CC1` the Activity [1] was “Dose-dependent effect”, the IC50 [2] was 2760 nM and the Ratio [3] was 1.49. It also gave a Ratio [4] of 0.91.
